The target in one assay is T1, Progesterone receptor (Homo sapiens, UniProt P06401).
T1 sequence (P06401 whole entry): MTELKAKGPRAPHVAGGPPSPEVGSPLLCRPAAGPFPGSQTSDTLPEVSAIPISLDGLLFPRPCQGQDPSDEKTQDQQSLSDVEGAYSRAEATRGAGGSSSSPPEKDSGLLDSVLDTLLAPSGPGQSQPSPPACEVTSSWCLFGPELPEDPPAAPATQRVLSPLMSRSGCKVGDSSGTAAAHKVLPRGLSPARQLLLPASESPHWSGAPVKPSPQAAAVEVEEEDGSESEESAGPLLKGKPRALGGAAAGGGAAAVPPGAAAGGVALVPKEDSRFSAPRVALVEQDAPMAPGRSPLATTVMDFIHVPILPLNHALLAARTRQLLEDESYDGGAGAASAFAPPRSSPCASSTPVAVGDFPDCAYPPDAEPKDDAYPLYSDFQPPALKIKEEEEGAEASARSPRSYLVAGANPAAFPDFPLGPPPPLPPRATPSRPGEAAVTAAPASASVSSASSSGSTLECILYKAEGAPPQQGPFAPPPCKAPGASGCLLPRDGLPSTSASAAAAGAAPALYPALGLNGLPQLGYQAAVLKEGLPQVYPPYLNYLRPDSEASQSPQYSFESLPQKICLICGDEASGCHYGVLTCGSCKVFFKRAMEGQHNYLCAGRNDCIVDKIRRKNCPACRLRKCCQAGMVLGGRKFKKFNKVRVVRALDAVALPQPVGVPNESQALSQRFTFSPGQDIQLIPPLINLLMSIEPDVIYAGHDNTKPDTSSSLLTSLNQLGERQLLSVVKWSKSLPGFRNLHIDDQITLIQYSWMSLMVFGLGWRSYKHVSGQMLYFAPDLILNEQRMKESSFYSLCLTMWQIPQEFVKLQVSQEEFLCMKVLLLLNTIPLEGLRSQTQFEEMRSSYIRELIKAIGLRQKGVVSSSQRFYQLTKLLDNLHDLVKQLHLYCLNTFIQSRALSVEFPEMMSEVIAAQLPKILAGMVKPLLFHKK
The assay can be described thus: Displacement of [3H]-Progesterone from human PR expressed in 293 cells after 16 hrs by scintillation counting. In kind it is cell-based, HEK293. The method, boiled down:
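The PR assay ran like the MR cytosolic binding assay from transfected 293 cells, with 5 nM [3H]-progesterone as ligand. Incubation was 16 h at 4 °C in TEGM buffer pH 7.2, followed by dextran/gelatin-charcoal removal of free label and scintillation counting of the supernatant. Concentrations were run in duplicate; IC50 taken as the mean of duplicate experiments from concentration-response curves.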

In assay [1] the target is T2, Mineralocorticoid receptor (Homo sapiens, UniProt P08235).
T2 sequence (P08235 whole entry): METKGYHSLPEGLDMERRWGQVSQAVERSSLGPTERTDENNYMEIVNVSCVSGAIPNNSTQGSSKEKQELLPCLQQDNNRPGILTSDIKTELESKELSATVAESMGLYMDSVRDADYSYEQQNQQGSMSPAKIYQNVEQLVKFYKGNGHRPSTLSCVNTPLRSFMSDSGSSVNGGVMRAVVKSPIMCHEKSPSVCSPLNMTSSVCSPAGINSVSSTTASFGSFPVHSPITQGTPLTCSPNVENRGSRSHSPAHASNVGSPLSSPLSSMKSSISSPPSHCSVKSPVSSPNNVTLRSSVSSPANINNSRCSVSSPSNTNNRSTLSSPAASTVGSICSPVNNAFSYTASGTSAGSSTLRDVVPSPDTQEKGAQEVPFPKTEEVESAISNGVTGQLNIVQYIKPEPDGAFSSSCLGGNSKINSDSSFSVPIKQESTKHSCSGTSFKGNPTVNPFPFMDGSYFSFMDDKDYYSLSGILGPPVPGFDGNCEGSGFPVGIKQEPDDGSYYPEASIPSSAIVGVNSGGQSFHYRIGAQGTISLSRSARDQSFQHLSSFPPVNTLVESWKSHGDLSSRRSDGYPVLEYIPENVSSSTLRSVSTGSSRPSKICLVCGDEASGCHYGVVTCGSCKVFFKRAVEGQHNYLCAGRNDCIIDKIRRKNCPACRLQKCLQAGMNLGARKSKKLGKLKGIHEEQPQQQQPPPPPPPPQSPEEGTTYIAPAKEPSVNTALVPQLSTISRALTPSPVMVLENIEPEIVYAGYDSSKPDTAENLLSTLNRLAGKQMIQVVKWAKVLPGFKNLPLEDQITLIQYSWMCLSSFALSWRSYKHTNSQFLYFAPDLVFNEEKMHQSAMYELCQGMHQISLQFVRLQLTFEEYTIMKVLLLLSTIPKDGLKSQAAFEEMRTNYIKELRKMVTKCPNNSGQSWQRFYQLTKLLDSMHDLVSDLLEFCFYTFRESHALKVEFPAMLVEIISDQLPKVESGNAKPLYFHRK
In words: Displacement of [3H]-Aldosterone from human MR expressed in 293 cells after 16 hrs by scintillation counting. In kind it is cell-based, HEK293. In outline:
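Cytosolic protein (0.75-1.5 mg/mL) from FreeStyle 293 cells transiently transfected with human MR was incubated for 16 h at 4 °C with 10 nM [3H]-aldosterone and serially diluted compound in TEGM buffer (Tris pH 7.2, EDTA, glycerol, DTT, molybdate, protease inhibitors). Free ligand was removed with dextran/gelatin-coated charcoal and the supernatant counted. Nonspecific binding used 100 µM cold aldosterone. Duplicates; IC50 from curve fit.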

pIC50: −log10 of the molar value.

`CC1(C)OC(=O)C(c2ccc(F)cc2)=C1c1ccc2c(c1)NC(=O)CO2`: the negative-log IC50 (pIC50) at Progesterone receptor was 6.00; in assay [1], 5.92.
As to `Cc1cc(C2=C(c3ccc(F)cc3)C(=O)NC2C)cc2c1OCC(=O)N2` (stereo unspecified), the values for the negative-log IC50 (pIC50) (on Progesterone receptor; in assay [1]) were less than 5.00 and 7.37, respectively.
Take `CC1NC(=O)C(c2ccc(F)cc2)=C1c1cc(Cl)c2c(c1)NC(=O)CO2` (stereo unspecified): the pIC50 at Progesterone receptor is 5.80; in assay [1], 7.64.
For `CC1NC(=O)C(c2ccc(F)cc2)=C1c1cc(F)c2c(c1)NC(=O)CO2` (stereo unspecified), the pIC50 at Progesterone receptor is 5.49; in assay [1] it was 7.04.
As to `CC1NC(=O)C(c2ccc(F)cc2)=C1c1ccc2c(c1)NC(=O)CO2` (stereo unspecified), the pIC50 at Progesterone receptor was 5.25; in assay [1], 7.03.
As for `CCN1C(=O)C(c2ccc(F)cc2)=C(c2ccc3c(c2)NC(=O)CO3)C1C` (stereo unspecified), the pIC50 was 6.11 on Progesterone receptor and 7.48 in assay [1].
As to `CCC1OC(=O)C(c2ccc(F)cc2)=C1c1ccc2c(c1)NC(=O)CO2` (stereo unspecified), the negative logarithm of the IC50 (pIC50) on Progesterone receptor is 5.66; in assay [1], 5.92.
Turning to `CC1C(c2ccc3c(c2)NC(=O)CO3)=C(c2ccc(F)cc2)C(=O)N1C1CC1` (stereo unspecified), the negative logarithm of the IC50 (pIC50) at Progesterone receptor is 6.40; in assay [1], 7.17.
`O=C1COc2ccc(C3=C(c4ccc(F)cc4)C(=O)OC3)cc2N1`: the pIC50 is less than 5.00 at Progesterone receptor and 6.30 in assay [1].
Take `CC1(F)OC(=O)C(c2ccc(F)cc2)=C1c1ccc2c(c1)NC(=O)CO2` (stereo unspecified): the negative logarithm of the IC50 (pIC50) was 5.30 at Progesterone receptor and 6.26 in assay [1].
On to `CC1C(c2ccc3c(c2)NC(=O)CO3)=C(c2ccc(F)cc2)C(=O)N1CCO` (stereo unspecified), for which the figures for the pIC50 (at Progesterone receptor; in assay [1]) were less than 5.00 and 5.80, respectively.
Consider `CC1C(c2ccc3c(c2)NC(=O)CO3)=C(c2ccc(F)cc2)C(=O)N1C` (stereo unspecified), for which the pIC50 was 7.21 on Progesterone receptor and 6.77 in assay [1].
For the compound `Cc1cc(F)ccc1C1=C(c2ccc3c(c2)NC(=O)CO3)COC1=O`, the pIC50 was 5.74 on Progesterone receptor and 6.12 in assay [1].

One may read the pIC50 as the IC50 on a negative log10 scale, so that one unit is a factor of ten. Low values mean a large IC50, high ones a small IC50.

(Values after ChEMBL document CHEMBL2417412, “Design, synthesis, and structure-activity relationships of dihydrofuran-2-one and dihydropyrrol-2-one derivatives as novel benzoxazin-3-one-based mineralocorticoid receptor antagonists” (Bioorg Med Chem, 2013).)
